Assay results collected from several papers.
Protocols differ between the studies behind these lines.
Melanocortin receptor 3: Melanocortin receptor 3 (Mus musculus, UniProt P33033)
CHRM1: Muscarinic acetylcholine receptor M1 (CHRM1, Homo sapiens, UniProt P11229)
Grm8: Metabotropic glutamate receptor 8 (Grm8, Rattus norvegicus, UniProt P70579)
TLR7: Toll-like receptor 7 (TLR7, Homo sapiens, UniProt Q9NYK1)

With `CC[C@@H]1SC2(CCN(C)CC2)NC1=O` the EC50 was greater than 50 µM (Muscarinic acetylcholine receptor M4 (Rattus norvegicus, UniProt P08485); calcium signal, agonist).
With `C[C@]12CCC3=C4CCC(=O)C=C4CC[C@H]3[C@@H]1CC[C@@]2(O)CC#N` the EC50 was 0.0036 µM (Progesterone receptor (PGR, Homo sapiens, UniProt P06401); reporter gene, agonist).
The EC50 of `CCCC[C@H](NC(=O)[C@@H](NC(=O)[C@@H](N)Cc1ccc(O)cc1)C(C)C)C(=O)NCC(=O)N[C@@H](Cc1c[nH]cn1)C(=O)N[C@@H](Cc1ccccc1)C(=O)N[C@@H](CCCNC(=N)N)C(=O)N[C@H](Cc1c[nH]c2ccccc12)C(=O)N[C@@H](CC(=O)O)C(=O)N[C@@H](CCCNC(=N)N)C(=O)N[C@@H](Cc1ccccc1)C(=O)NCC(=O)O` is reported as 0.04 µM (Melanocortin receptor 3; reporter gene, agonist).
With `CCn1c(-c2nc3cc(C(=O)N4CCC[C@@H](N)C4)cc(OC)c3n2C)cc2cccnc21` the EC50 was 7.94 µM (CHRM1; calcium signal, agonist).
For `N[C@@H](CCC(=O)O)C(=O)O`, the EC50 was 6.3 µM (Grm8; ion flux, agonist).
For `CCCC[C@H](NC(=O)[C@@H](NC(=O)[C@@H](N)Cc1ccc(O)cc1)C(C)C)C(=O)NCC(=O)N[C@@H](Cc1c[nH]cn1)C(=O)N[C@@H](Cc1ccccc1)C(=O)N[C@@H](CCCN=C(N)N)C(=O)N[C@@H](Cc1c[nH]c2ccccc12)C(=O)N[C@@H](CC(=O)O)C(=O)N[C@@H](CCCN=C(N)N)C(=O)N[C@@H](Cc1ccccc1)C(=O)NCC(=O)O`, the EC50 was 0.068 µM (Melanocortin receptor 3; reporter gene, agonist).
`CCCCOc1nc(N)c2[nH]c(=O)n(CCN3CCNCC3)c2n1` has an EC50 of 10 µM (TLR7; reporter gene, agonist).
`CCNC(=O)C1OC(n2cnc3c(N)nc(NN=CC4CCC=CO4)nc32)C(O)C1O` (centres unmarked) gave an EC50 of 31 µM (Adenosine receptor A2b (ADORA2B, Homo sapiens, UniProt P29275); GTPγS binding, agonist; cell membranes).
For `CSCC[C@H](N)C(=O)NCC(=O)N[C@@H](Cc1c[nH]cn1)C(=O)N[C@@H](Cc1ccccc1)C(=O)N[C@@H](CCCNC(=N)N)C(=O)N[C@@H](Cc1c[nH]c2ccccc12)C(=O)O`, the EC50 was 22.4 µM (Melanocortin receptor 3; reporter gene, agonist).
With `COC(=O)c1ccc(-n2c(C)cc(C(=O)CSc3ccc(NC(C)=O)cc3)c2C)cc1` the EC50 was 0.851 µM (Grm8; calcium signal, positive allosteric modulator).
With `CCCCOc1nc(N)c2[nH]c(=O)n(C3CNC3)c2n1` the EC50 was 286 µM (TLR7; reporter gene, agonist).
`CSCC[C@H](NC(=O)[C@@H](NC(=O)[C@@H](N)Cc1ccc(O)cc1)C(C)C)C(=O)NCC(=O)N[C@@H](Cc1c[nH]cn1)C(=O)N[C@@H](Cc1ccccc1)C(=O)N[C@@H](CCCNC(=N)N)C(=O)N[C@@H](Cc1c[nH]c2ccccc12)C(=O)O` gave an EC50 of 2.8 µM (Melanocortin receptor 3; reporter gene, agonist).
For `CC(=O)c1cc([N+](=O)[O-])c(Sc2cccc(Cl)c2Cl)s1`, the EC50 was greater than 50 µM (Collagenase 3 (MMP13, Homo sapiens, UniProt P45452); enzyme activity, inhibitor).
`CCn1c(-c2nc3ccc(C(=O)N4CCCC(N)C4)cc3n2C)cc2ccccc21` (centres unmarked) gave an EC50 of 15.8 µM (CHRM1; calcium signal, agonist).
